Bioassay records as filed in PubChem.
Sampled rows, rich in hits. Any-hit rate of the full collection: about 2.2%.
DENV2 CPE rescue – inhibitors of DENV2 cytopathic effect; hit rate 1.7% among 350,000; AID 651640; DENV2-infected cells, cytopathic effect rescue, plate reader; CPE inhibition, % at 9.99 µM; in the data active = CPE inhibition above about 20%, passing the limit was not always enough; inconclusive = no clear call, values can overlap the other calls; tested in BHK-21 cells
Statin myotox sup – protects C2C12 myotubes from simvastatin toxicity. ATP luminescence, 48 h; scaled: DMSO 0, geranylgeraniol control 100. hit rate 0.78% among 330,000. rescue of ATP level, % at 7.49 µM. AID 602340;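 active = mean ATP rescue above about 67%, or every replicate alone reaching that limit, limit read from the data, passing the limit was not always enough; inconclusive = no clear call, values can overlap the other calls; inactive = mean under the limit and some replicate under it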;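 also: myotubes were challenged with 10 µM simvastatin during compound exposure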
E-selectin induc – induces E-selectin expression in human endothelial cells; HUVEC E-selectin immunofluorescence imaging; normalized: neutral wells 0, TNF-alpha wells 100; AID 686992; hit rate 0.37% among 260,000; activation, % at 7.58 µM; P16581;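 active = mean E-selectin-positive cell signal at least 10% of the positive control, reached in at least 60% of replicates, without over 20% cell loss; inconclusive = no rule given, readout overlaps actives, possibly toxicity-flagged; inactive = the rest, including those meeting only one limit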
Target sequence (P16581 whole entry, looked up): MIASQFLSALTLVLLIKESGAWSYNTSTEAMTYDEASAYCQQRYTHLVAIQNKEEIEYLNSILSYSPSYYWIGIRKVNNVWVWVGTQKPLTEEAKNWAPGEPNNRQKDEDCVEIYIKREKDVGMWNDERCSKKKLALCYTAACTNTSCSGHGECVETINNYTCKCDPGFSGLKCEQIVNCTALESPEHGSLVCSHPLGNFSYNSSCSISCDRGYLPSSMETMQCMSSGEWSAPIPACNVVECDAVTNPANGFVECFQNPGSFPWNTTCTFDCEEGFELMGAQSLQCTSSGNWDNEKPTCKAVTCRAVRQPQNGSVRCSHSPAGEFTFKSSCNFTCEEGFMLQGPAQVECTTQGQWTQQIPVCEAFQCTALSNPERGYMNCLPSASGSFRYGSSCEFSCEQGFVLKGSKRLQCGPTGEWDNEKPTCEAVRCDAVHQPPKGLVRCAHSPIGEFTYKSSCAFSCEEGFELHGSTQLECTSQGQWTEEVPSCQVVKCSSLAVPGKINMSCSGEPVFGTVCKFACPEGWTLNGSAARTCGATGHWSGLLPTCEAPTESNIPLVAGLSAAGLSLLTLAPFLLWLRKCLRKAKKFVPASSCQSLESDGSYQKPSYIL
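System: HUVEC / Compound: single concentration / Signal: immunofluorescence imaging / Read-out: percent E-selectin-positive cells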
Large screens that a line does not name were inactive; ! = not confirmed by another sample.

O=[N+]([O-])c1ccc(N2CCCCC2)s1	Statin myotox sup 125 (no result: E-selectin induc)
COc1ccc(NC(=O)Nc2ccc3c(c2)CC(=O)N([C@H](C)CO)C[C@@H](C)[C@@H](CN(C)C(=O)Nc2ccc(C(F)(F)F)cc2)O3)cc1	none (no result: E-selectin induc)
O=C(C[C@H]1CC[C@@H]2[C@H](COC[C@@H](O)CN2Cc2nccs2)O1)NCc1ccc(F)cc1	none
COc1ccc(S(=O)(=O)N[C@H]2C=C[C@H](CC(=O)N3CCC(Cc4ccccc4)CC3)O[C@@H]2CO)cc1	DENV2 CPE rescue inconclusive
C[C@@H]1CN([C@@H](C)CO)C(=O)c2cccc(NS(=O)(=O)c3cccs3)c2O[C@@H]1CN(C)C(=O)Nc1ccc2c(c1)OCO2	none
O=C(NC[C@H]1[C@@H](c2ccccc2)[C@@H](CO)N1CC1CCCC1)c1ccncc1	none
C[C@H]1CN([C@@H](C)CO)C(=O)c2cc(Br)cnc2O[C@@H]1CN(C)C(=O)Nc1ccccc1	none
CCCNC(=O)C[C@H]1CC[C@H]2[C@H](COc3ccc(NC(=O)Nc4c(C)noc4C)cc3C(=O)N2C)O1	none
CCC(=O)Nc1ccc2c(c1)OC[C@@H](C)N(C(C)=O)C[C@@H](C)[C@@H](OC)CN(C)C2=O	DENV2 CPE rescue 24
COc1ccc(-c2cc(=O)oc3cc(OC(C)C(=O)NC(Cc4c[nH]c5ccc(O)cc45)C(=O)O)ccc23)cc1 (centres undefined)	DENV2 CPE rescue inconclusive (no result: E-selectin induc)
COc1ccc(NC(=O)Nc2ccc3c(c2)CC(=O)N([C@@H](C)CO)C[C@@H](C)[C@@H](CN(C)C(=O)Nc2ccccc2)O3)cc1	none
COc1cccc(NC(=O)N(C)C[C@@H]2OCc3cn(nn3)CCCC(=O)N([C@H](C)CO)C[C@H]2C)c1	DENV2 CPE rescue 37.7!
CO[C@H]1CN(C)C(=O)c2cc(NC(C)=O)ccc2OC[C@@H](C)NC[C@H]1C	none
COc1ccc(NC(=O)N(C)C[C@@H]2OCCCC[C@@H](C)Oc3ccc(NC(=O)NC4CCCCC4)cc3C(=O)N([C@@H](C)CO)C[C@@H]2C)cc1	none (no result: Statin myotox sup, E-selectin induc)
Cc1ccc(S(=O)(=O)N(C)C[C@@H]2Oc3ccc(NC(=O)Cn4cnnn4)cc3C(=O)N([C@@H](C)CO)C[C@@H]2C)cc1	DENV2 CPE rescue 42
CNC[C@@H]1Oc2c(NC(=O)Nc3ccc(C(F)(F)F)cc3)cccc2C(=O)N([C@@H](C)CO)C[C@@H]1C	none
O=C1CC(c2ccc(O)c(O)c2)Oc2cc(O)cc(O)c21 (centres undefined)	none (no result: E-selectin induc)
C[C@@H]1CN([C@H](C)CO)C(=O)c2cc(NC(=O)CCC(F)(F)F)ccc2O[C@@H](C)CCCCO[C@H]1CN(C)Cc1ccc(C(=O)O)cc1	none (no result: Statin myotox sup)
Cc1ccc(-c2ccc(C3[C@H]4CNC[C@@H]3N4S(=O)(=O)c3cccc(C)c3)cc2)cc1 (some centres undefined)	none (no result: Statin myotox sup)
C[C@@H]1CCCCO[C@@H](CN(C)S(=O)(=O)c2ccc(F)cc2)[C@H](C)CN([C@@H](C)CO)C(=O)c2cc(NC(=O)Nc3cccc4ccccc34)ccc2O1	Statin myotox sup 83.6
COc1ccc([C@H]2/C=C\CN(C(=O)c3ccc(C)cc3)[C@@H](C)C(=O)N2Cc2ccc(F)cc2)cc1	DENV2 CPE rescue 125
CC(/C=C\c1cccnc1)=C/C(=O)O	Statin myotox sup 116.1! (no result: DENV2 CPE rescue, E-selectin induc)
C[C@@H]1CN([C@@H](C)CO)C(=O)Cc2cc(NC(=O)Cn3cnnn3)ccc2O[C@H]1CN(C)CC1CC1	none
C[C@@H]1CN([C@@H](C)CO)C(=O)c2cc(Br)cnc2O[C@@H]1CN(C)C(=O)c1ccccn1	none
CCN(CC)S(=O)(=O)c1ccc(N2CCOCC2)c(NC(=O)CSCc2c(C)noc2C)c1	none (no result: E-selectin induc)
O=C1NC(=O)c2cc(Br)cc3cccc1c23	E-selectin induc 204 (no result: Statin myotox sup)
CO[C@H]1CN(C)C(=O)c2cc(NC(=O)Nc3cc(Cl)cc(Cl)c3)ccc2OC[C@@H](C)NC[C@H]1C	none (no result: DENV2 CPE rescue)
CCS(=O)(=O)Nc1ccc2c(c1)C(=O)N(C)C[C@@H](OC)[C@@H](C)CN(CC1CCCCC1)[C@H](C)CO2	none
N#C[C@@H]1[C@H](c2ccc(-c3cncnc3)cc2)[C@H](CO)N1C(=O)CN1CCOCC1	none
COc1cc(Br)cc(/C=C/c2ccc3cccc(O)c3n2)c1OC	none
O=C1CN(Cc2ccc(F)cc2)C[C@H]2[C@H](c3ccc(Br)cc3)[C@H](CO)N12	none (no result: Statin myotox sup)
Cc1cc2nc(-c3cccc(Cl)c3)c(CC3CCCCC3)n2c(C)c1Br	DENV2 CPE rescue 98 (no result: Statin myotox sup)
COc1cccc(-c2cnc3c(NC(C)=O)cc(-c4ccncc4)cn23)c1	none
O=C(OCc1nc2ccccc2s1)c1ccccc1O	none (no result: Statin myotox sup, E-selectin induc)
O=C(COC(=O)c1ccc(-c2ccc([N+](=O)[O-])cc2)o1)NC(=O)NC12CC3CC(CC(C3)C1)C2	E-selectin induc 149 (no result: Statin myotox sup)
C[C@H]1CCCCO[C@H](CN(C)CC2CCCCC2)[C@@H](C)CN([C@@H](C)CO)C(=O)c2cc(NS(=O)(=O)c3cn(C)cn3)ccc2O1	none
O=C(O)CCNC(=O)OCC1c2ccccc2-c2ccccc21	none (no result: E-selectin induc)
O=C(/C=C/c1c(F)cccc1Cl)c1ccc(F)cc1	Statin myotox sup 128.8 (no result: DENV2 CPE rescue, E-selectin induc)
C[C@@H]1CN([C@H](C)CO)C(=O)c2cccc(NC(=O)C3CCOCC3)c2O[C@H]1CN(C)Cc1ccc(Oc2ccccc2)cc1	DENV2 CPE rescue 25
CCN(CC)C(=O)c1[nH]cnc1C(=O)N[C@@H](CC(C)C)C(=O)OC(C)(C)C	none
CCOc1ccc(C(=O)N2CCN(S(=O)(=O)c3cccs3)CC2)c(OCC)c1	E-selectin induc 33
CO[C@@H](CN(C)S(=O)(=O)c1cn(C)cn1)[C@H](C)CN(C(=O)Nc1ccc(F)cc1)[C@@H](C)CO	none
C[C@@H]1CCCCO[C@@H](CN(C)C(=O)Nc2ccccc2)[C@H](C)CN([C@H](C)CO)C(=O)c2cc(NS(=O)(=O)c3cn(C)cn3)ccc2O1	none (no result: Statin myotox sup)
CCc1sc(NC(=O)COC)nc1-c1ccccc1	none (no result: DENV2 CPE rescue, E-selectin induc)
C[C@@H]1CN([C@@H](C)CO)C(=O)c2cc(NS(=O)(=O)c3cccs3)ccc2O[C@H]1CN(C)S(C)(=O)=O	DENV2 CPE rescue inconclusive
C[C@@H]1CN([C@@H](C)CO)C(=O)c2cccc(NC(=O)Nc3ccc4c(c3)OCO4)c2O[C@@H]1CN(C)C	DENV2 CPE rescue 23.5 (no result: E-selectin induc)
C[C@H]1CN([C@@H](C)CO)C(=O)c2cc(C3=CCCCC3)cnc2O[C@@H]1CN(C)C(=O)c1ccccn1	none
COC(=O)c1cn(CC(=O)N2C(C)CCCC2C)c2ccccc12 (centres undefined)	Statin myotox sup 105 (no result: DENV2 CPE rescue, E-selectin induc)
COc1ccc(NS(=O)(=O)c2ccc(Cl)s2)cn1	none (no result: Statin myotox sup)
S=C(c1ccc(-c2ccccc2Cl)o1)N1CCOCC1	Statin myotox sup 78 (no result: DENV2 CPE rescue, E-selectin induc)
O=C(C[C@@H]1CC[C@H](NC(=O)C2CCOCC2)[C@H](CO)O1)NCc1ccncc1	DENV2 CPE rescue inconclusive (no result: Statin myotox sup)
CC(=O)N1[C@@H](CO)[C@H](c2ccc(-c3ccc(F)cc3)cc2)[C@@H]1CNC(=O)C1CC1	none
C[C@@H]1CCCCO[C@@H](CN(C)C(=O)Nc2ccc(C(F)(F)F)cc2)[C@H](C)CN([C@@H](C)CO)C(=O)c2cc(NS(=O)(=O)c3cccs3)ccc2O1	none
COc1ccc(CN(C)C[C@@H]2Oc3ccc(NC(=O)Nc4ccc(F)cc4)cc3CC(=O)N([C@@H](C)CO)C[C@@H]2C)cc1	E-selectin induc 62.1
